How the values were obtained:
Type in all cases: functional
Jurkat = assay: Cytotoxicity against human Jurkat cells by MTT assay; conditions: read-out: LD50 (the source's name)
How it was run: (§1)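 Cells (Jurkat and LNCaP grown in RPMI with 10% FBS) were seeded at ≥5 × 10^4 cells/mL, dosed from DMSO stock for 24 h, then given fresh medium plus MTT (Jurkat pelleted first). After 4 h, SDS in 0.01 M HCl was added for 18 h at 37°C. A570 was read. % living cells was calculated against a no-cell blank and a DMSO-only control, and LD50 was reported.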

PC-3 [1] = assay: Cytotoxicity against human PC3 cells by MTT assay; conditions: read-out: LD50 (the source's name)
How it was run: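 PC3 cells grown in Ham's F-12K with 10% FBS were seeded at ≥5 × 10^4 cells/mL, dosed from DMSO stock for 24 h, then given fresh growth medium plus MTT for 4 h. SDS in 0.01 M HCl was added for 18 h at 37°C, 5% CO2. A570 was read. % living cells was calculated against a no-cell blank and a DMSO-only control, and LD50 was reported.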

LNCaP = assay: Cytotoxicity against human LNCAP cells by MTT assay; conditions: read-out: LD50 (the source's name); how it was run: as §1
PC-3 [2] = assay: Induction of endogenous phospholipidserine distribution in human PC3 cells at 100 uM by Annexin-V-FITC
How it was run: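 PC3 cells detached with trypsin at 90% confluency and resuspended in TES buffer (5 mM TES, 100 mM NaCl, pH 7.4) at 1 × 10^5 cells/mL. Scramblase added from DMSO stock, 100 μM final, 2 h at 37°C, 5% CO2. Pelleted, resuspended in binding buffer, stained 15 min at 37°C with Annexin V-FITC plus 7AAD (500 ng/mL) to exclude necrotic cells. Annexin-positive fraction read by flow cytometry; three independent experiments.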

SMILES	CC50 (Jurkat) [µM]	CC50 (PC-3 [1]) [µM]	CC50 (LNCaP) [µM]	Activity (PC-3 [2]) [%]
CC(=O)c1ccc(NC(=O)NCCN(CCNS(=O)(=O)c2ccc(C)cc2)CCNS(=O)(=O)c2ccc(C)cc2)cc1	> 100	> 100	> 100	
Cc1ccc(S(=O)(=O)NCCN(CCNC(=O)Nc2ccc(C(F)(F)F)cc2)CCNS(=O)(=O)c2ccc(C)cc2)cc1	> 100	> 100	> 100	
Cc1ccc(S(=O)(=O)NCCN(CCNC(=O)[C@H](N)Cc2ccccc2)CCNS(=O)(=O)c2ccc(C)cc2)cc1	25	15	40	
Cc1ccc(S(=O)(=O)NCCN(CCNC(=O)Nc2ccc(Oc3ccccc3)cc2)CCNS(=O)(=O)c2ccc(C)cc2)cc1	> 100	> 100	> 100	
Cc1ccc(S(=O)(=O)NCCN(CCNC(=O)Nc2ccc(OC(F)(F)F)cc2)CCNS(=O)(=O)c2ccc(C)cc2)cc1	> 100	> 100	> 100	
Cc1ccc(S(=O)(=O)NCCN(CCNC(=O)Nc2ccccc2)CCNS(=O)(=O)c2ccc(C)cc2)cc1	> 100	> 100	> 100	< 5
Cc1ccc(S(=O)(=O)NCCN(CCNC(=O)Nc2ccc(Cl)cc2)CCNS(=O)(=O)c2ccc(C)cc2)cc1	> 100	> 100	> 100	
Cc1ccc(NC(=O)NCCN(CCNS(=O)(=O)c2ccc(C)cc2)CCNS(=O)(=O)c2ccc(C)cc2)cc1	> 100	> 100	> 100	
Cc1ccc(S(=O)(=O)NCCN(CCNC(=O)Nc2ccc(Br)cc2)CCNS(=O)(=O)c2ccc(C)cc2)cc1	> 100	> 100	> 100	
COc1ccc(NC(=O)NCCN(CCNS(=O)(=O)c2ccc(C)cc2)CCNS(=O)(=O)c2ccc(C)cc2)cc1	> 100	> 100	> 100	
Cc1ccc(S(=O)(=O)NCCN(CCNC(=S)Nc2ccc(Cl)cc2)CCNS(=O)(=O)c2ccc(C)cc2)cc1	15	25	15	
Cc1ccc(S(=O)(=O)NCCN(CCNC(=O)Nc2ccc(C(C)(C)C)cc2)CCNS(=O)(=O)c2ccc(C)cc2)cc1	> 100	> 100	> 100	
Cc1ccc(S(=O)(=O)NCCN(CCNC(=O)Nc2ccc([N+](=O)[O-])cc2)CCNS(=O)(=O)c2ccc(C)cc2)cc1	> 100	> 100	> 100	< 5
Cc1ccc(S(=O)(=O)NCCN(CCNC(=O)Nc2ccc(C(C)C)cc2)CCNS(=O)(=O)c2ccc(C)cc2)cc1	> 100	> 100	> 100	< 5
Cc1ccc(S(=O)(=O)NCCN(CCNC(=O)Nc2ccc(C#N)cc2)CCNS(=O)(=O)c2ccc(C)cc2)cc1	> 100	> 100	> 100	
Cc1ccc(S(=O)(=O)NCCN(CCNCc2ccccc2)CCNS(=O)(=O)c2ccc(C)cc2)cc1	25	25	40	

— ChEMBL document CHEMBL1139299, “Facilitated phospholipid translocation in vesicles and nucleated cells using synthetic small molecule scramblases” (Bioorg Med Chem, 2009)
